Activity and IC50 data for 8 compounds are collected here from ChEMBL document CHEMBL1154135, “Macaflavanones A-G, prenylated flavanones from the leaves of Macaranga tanarius” (J Nat Prod, 2008).

Assay [1] has as its system KB. The assay can be described thus: Cytotoxicity against human KB cells after 72 hrs by MTT assay. Type of assay: functional, cell-based. In short, it runs like this:
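KB cells seeded at 3 × 10^3 cells/well in DMEM with 10% FBS, amphotericin B (0.5 µg/ml) and kanamycin sulfate (100 µg/mL), 37 °C, 5% CO2. After 24 h, samples in 10% DMSO added; incubated 72 h. MTT (0.5 mg/mL) added for 1.5 h, formazan dissolved in DMSO, absorbance at 540 nm minus 620 nm. % inhibition vs control; etoposide positive control; means with SD, triplicate.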
Background: Tetrazolium dyes change colour on reduction, which living cells bring about.

The subject of assay [2] is A549. The assay is described as follows: Cytotoxicity against human A549 cells after 72 hrs by MTT assay. Particulars: for IC50: A549, 72 h. Type of assay: functional, cell-based. In short, it runs like this:
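A549 cells exposed 72 h to samples added in 10% DMSO after a 24 h pre-culture at 37 °C, 5% CO2. MTT (0.5 mg/mL) in DMEM for 1.5 h, formazan dissolved in DMSO, absorbance at 540 nm minus 620 nm. % inhibition relative to untreated control gives IC50; etoposide positive control; means with SD from triplicate experiments.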

Activity calls are given as the source filed them. The calls are words filed in the database; no cut-off is given here.

As usually defined, the IC50 is the concentration that inhibits the measured activity by half.

For the compound `CC(C)=CCC[C@@]1(C)C=Cc2c([C@@H]3CC(=O)c4c(cc(O)c(CC=C(C)C)c4O)O3)ccc(O)c2O1`, the outcome in assay [1] and in assay [2] was inactive.

For `CC(C)=CCC[C@@]1(C)CCc2c([C@@H]3CC(=O)c4c(cc(O)c(CC=C(C)C)c4O)O3)ccc(O)c2O1`, the outcome in assay [1] and in assay [2] was inactive.

Take `COc1cc([C@@H]2c3cc4c(cc3[C@@H](O[C@@H]3O[C@@H]5CO[C@@H](C)O[C@H]5[C@H](O)[C@H]3O)[C@H]3COC(=O)[C@H]23)OCO4)cc(OC)c1O` [ETOPOSIDE]: the concentration for half-maximal inhibition (IC50) was found to be 1.25 µM in assay [1] and 8.37 µM in assay [2].

For `CC(C)=C/C=C/[C@]1(C)CCc2c([C@@H]3CC(=O)c4c(cc(O)c(CC=C(C)C)c4O)O3)ccc(O)c2O1`, the result in assay [1] and in assay [2] was inactive.

Regarding `CC(C)=CCC[C@]1(C)CCc2c([C@@H]3CC(=O)c4c(cc(O)c(CC=C(C)C)c4O)O3)ccc(O)c2O1` [MACAFLAVANONE G], the results for the IC50 in assay [1] and in assay [2] were 12.3 µM and 13.4 µM, respectively.

For `CC(C)=CCC/C(C)=C/Cc1c([C@@H]2CC(=O)c3c(cc4c(c3O)CCC(C)(C)O4)O2)ccc(O)c1O`, the outcome in assay [1] and in assay [2] was inactive.

Take `CC(C)=CCC/C(C)=C/Cc1c([C@@H]2CC(=O)c3c(cc4c(c3O)C=CC(C)(C)O4)O2)ccc(O)c1O`: the outcome in assay [1] and in assay [2] was inactive.

With `CC(C)=C/C=C/[C@@]1(C)CCc2c([C@@H]3CC(=O)c4c(cc(O)c(CC=C(C)C)c4O)O3)ccc(O)c2O1`, the result in assay [1] and in assay [2] was inactive.
